Data as given in ChEMBL document CHEMBL1629475, “Synthesis of new chalcone derivatives containing a rhodanine-3-acetic acid moiety with potential anti-bacterial activity” (2010).
Active and inactive are the calls of the source. The rule behind the calls is not given here.

Columns and labels:
Streptococcus mutans [1] = test: Antibacterial activity against Streptococcus mutans KCTC 3289 after 20 hrs by twofold serial dilution technique; format: functional; conditions: KCTC 3289, 20 h
Procedure, shortened: (§1)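 Inoculum was 10⁵ CFU/mL, and MIC was read after incubation at 37 °C for 20 h. Oxacillin and norfloxacin were the positive controls.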

Escherichia coli [2] = test: Antibacterial activity against Escherichia coli 1356 after 20 hrs by twofold serial dilution technique; format: functional; conditions: Escherichia coli, 1356, 20 h
Procedure, shortened: (§2)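 Inoculum was 10⁵ CFU/mL. MIC was read after 20 h at 37 °C. The MRSA and QRSA strains were multidrug-resistant clinical isolates. Oxacillin and norfloxacin served as positive controls.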

Staphylococcus aureus [3] = test: Antibacterial activity against Staphylococcus aureus RN 4220 at 64 ug/ml; format: functional, organism-based
Staphylococcus aureus [4] = test: Antibacterial activity against Staphylococcus aureus KCTC 209 at 64 ug/ml; format: functional, organism-based
Streptococcus mutans [5] = test: Antibacterial activity against Streptococcus mutans KCTC 3065 after 20 hrs by twofold serial dilution technique; format: functional; conditions: KCTC 3065, 20 h; procedure, shortened: as §1
Streptococcus mutans [6] = test: Antibacterial activity against Streptococcus mutans KCTC 3065 at 64 ug/ml; format: functional, organism-based
Staphylococcus aureus [7] = test: Antibacterial activity against Staphylococcus aureus KCTC 209 after 20 hrs by twofold serial dilution technique; format: functional; conditions: KCTC 209, 20 h; procedure, shortened: as §2
Staphylococcus aureus [8] = test: Antibacterial activity against Staphylococcus aureus RN 4220 after 20 hrs by twofold serial dilution technique; format: functional; conditions: RN 4220, 20 h; procedure, shortened: as §2
Streptococcus mutans [9] = test: Antibacterial activity against Streptococcus mutans KCTC 3289 at 64 ug/ml; format: functional, organism-based
Escherichia coli [10] = test: Antibacterial activity against Escherichia coli 1924 at 64 ug/ml; format: functional, organism-based
Escherichia coli [11] = test: Antibacterial activity against Escherichia coli 1356 at 64 ug/ml; format: functional, organism-based
Staphylococcus aureus [12] = test: Antibacterial activity against Staphylococcus aureus KCTC 503 at 64 ug/ml; format: functional, organism-based
Staphylococcus aureus [13] = test: Antibacterial activity against Staphylococcus aureus KCTC 503 after 20 hrs by twofold serial dilution technique; format: functional; conditions: KCTC 503, 20 h; procedure, shortened: as §2
Escherichia coli [14] = test: Antibacterial activity against Escherichia coli 1924 after 20 hrs by twofold serial dilution technique; format: functional; conditions: Escherichia coli, 1924, 20 h; procedure, shortened: as §2

MIC (Streptococcus mutans [1]): > 64 µg/mL | MIC (Escherichia coli [2]): > 64 µg/mL | MIC (Streptococcus mutans [5]): > 64 µg/mL | MIC (Staphylococcus aureus [7]): > 64 µg/mL | MIC (Staphylococcus aureus [8]): > 64 µg/mL | MIC (Staphylococcus aureus [13]): > 64 µg/mL | MIC (Escherichia coli [14]): > 64 µg/mL
Structure (SMILES): O=C(O)CN1C(=O)/C(=C\c2ccc(/C=C/C(=O)c3ccccc3F)cc2)SC1=S
Activity (Staphylococcus aureus [3]): inactive | Activity (Staphylococcus aureus [4]): inactive | Activity (Streptococcus mutans [6]): inactive | Activity (Streptococcus mutans [9]): inactive | Activity (Escherichia coli [10]): inactive | Activity (Escherichia coli [11]): inactive | Activity (Staphylococcus aureus [12]): inactive
